Laboratory results from ChEMBL document CHEMBL3865827, “A novel class of ethacrynic acid derivatives as promising drug-like potent generation of anticancer agents with established mechanism of action” (Eur J Med Chem, 2016).
The source made the active and inactive calls. The rule behind the calls is not given here.

Columns and labels:
[1] = Antiproliferative activity against human KB cells after 24 to 72 hrs by MTS assay; type: functional, cell-based
Summary of the method: (§1)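 Cells plated, then dosed 24 h later with compounds in DMSO (1% final; controls DMSO alone), exposed 24 or 72 h. Proliferation inhibition measured as previously reported (MTS/NADH reagent). IC50 from duplicate experiments over 0.5 nM–100 µM. KB grown in D-MEM with 10% fetal calf serum, penicillin, streptomycin, fungizone, 5% CO2; other lines in complete RPMI. EPC are quiescent Cyprinus carpio endothelial progenitor cells.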

[2] = Antiproliferative activity against human HL60 cells after 24 to 72 hrs by MTS assay; type: functional, cell-based; conditions: HL-60; summary of the method: as §1
[3] = Antiproliferative activity against human MCF7 cells after 24 to 72 hrs by MTS assay; type: functional, cell-based
[4] = Antiproliferative activity against human HCT116 cells after 24 to 72 hrs by MTS assay; type: functional, cell-based; conditions: HCT-116
[5] = Antiproliferative activity against human PC3 cells after 24 to 72 hrs by MTS assay; type: functional, cell-based; conditions: PC-3
[6] = Antiproliferative activity against human SKOV3 cells after 24 to 72 hrs by MTS assay; type: functional, cell-based; conditions: SK-OV-3
[7] = Antiproliferative activity against human OVCAR8 cells after 24 to 72 hrs by MTS assay; type: functional, cell-based; conditions: OVCAR-8
[8] = Cytotoxicity against human HL60 cells assessed as reduction in cell viability after 24 hrs by MTS assay; type: functional, cell-based; conditions: HL-60, 24 h
KB [9] = assay: Induction of necrosis in human KB cells assessed as increase in LDH release at 7 uM after 24 to 48 hrs by fluorescence assay; type: functional, cell-based
HCT-116 [10] = assay: Induction of necrosis in human HCT116 cells assessed as increase in LDH release at 7 uM after 24 to 48 hrs by fluorescence assay; type: functional, cell-based
MRC5 [11] = assay: Induction of necrosis in human MRC5 SV2 cells assessed as increase in LDH release at 7 uM after 24 to 48 hrs by fluorescence assay; type: functional, cell-based
HL-60 [12] = assay: Induction of apoptosis in human HL60 cells assessed as dead cells at 5 uM after 24 hrs by Annexin V/7AAD-dual staining based FACS analysis (reference value: 0.1 %); type: functional
HL-60 [13] = assay: Induction of apoptosis in human HL60 cells assessed as necrotic/late apoptotic cells at 5 uM after 24 hrs by Annexin V/7AAD-dual staining based FACS analysis (reference value: 0.6 %); type: functional
Summary of the method: (§2)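 HL60 cells treated 24 h with EA (10 or 50 µM) or derivatives (5 µM); controls vehicle only. Annexin V/7-AAD staining, flow cytometry; cells classed as dead, necrotic/late apoptotic, intact or early apoptotic, as percentages.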

HL-60 [14] = assay: Induction of apoptosis in human HL60 cells assessed as intact cells at 5 uM after 24 hrs by Annexin V/7AAD-dual staining based FACS analysis (reference value: 91.6 %); type: functional; summary of the method: as §2
HL-60 [15] = assay: Induction of apoptosis in human HL60 cells assessed as early apoptotic cells at 5 uM after 24 hrs by Annexin V/7AAD-dual staining based FACS analysis (reference value: 7.7 %); type: functional; summary of the method: as §2
HL-60 [16] = assay: Induction of apoptosis in human HL60 cells assessed as intact cells at 5 uM after 24 hrs by Annexin V/7AAD-dual staining based FACS analysis; type: functional, cell-based; summary of the method: as §2
HL-60 [17] = assay: Induction of apoptosis in human HL60 cells assessed as early apoptotic cells at 5 uM after 24 hrs by Annexin V/7AAD-dual staining based FACS analysis; type: functional, cell-based; summary of the method: as §2
HL-60 [18] = assay: Induction of apoptosis in human HL60 cells assessed as caspase 3/7 activation at 5 uM preincubated for 24 hrs after 180 mins by fluorescence assay; type: functional, cell-based
Summary of the method: (§3)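 HL60 cells treated 24 h with EA (50 µM), derivatives (5 µM) or doxorubicin (50 nM, positive control), then caspase-3 activity assayed by fluorescence (ex 360, em 435 nm) at 0, 30, 60, 120 and 180 min. Rate from slope of linear phase, expressed as fold-activation over DMSO-treated HL60.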

[19] = Cell cycle arrest in human HL60 cells assessed as accumulation at G0/G1 phase at 2.5 uM after 24 hrs by propidium iodide-staining based FACS analysis (reference value: 43.5 %); type: functional; conditions: HL-60
Summary of the method: (§4)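 HL60 cells, 25,000 per well, exposed 24 and 48 h to 2.5 µM compounds; controls DMSO (1% final). Propidium iodide staining, flow cytometry; fractions in sub-G1, G0/G1, S and G2/M quantified.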

[20] = Cell cycle arrest in human HL60 cells assessed as accumulation at S phase at 2.5 uM after 24 hrs by propidium iodide-staining based FACS analysis (reference value: 48.9 %); type: functional; conditions: HL-60; summary of the method: as §4
[21] = Cell cycle arrest in human HL60 cells assessed as accumulation at G2/M phase at 2.5 uM after 24 hrs by propidium iodide-staining based FACS analysis (reference value: 5.1 %); type: functional; conditions: HL-60; summary of the method: as §4
[22] = Cell cycle arrest in human HL60 cells assessed as accumulation at sub G1 phase at 2.5 uM after 24 hrs by propidium iodide-staining based FACS analysis (reference value: 2.6 %); type: functional; conditions: HL-60; summary of the method: as §4
[23] = Cell cycle arrest in human HL60 cells assessed as accumulation at G0/G1 phase at 2.5 uM after 48 hrs by propidium iodide-staining based FACS analysis (reference value: 43.8 %); type: functional; conditions: HL-60; summary of the method: as §4
[24] = Cell cycle arrest in human HL60 cells assessed as accumulation at S phase at 2.5 uM after 48 hrs by propidium iodide-staining based FACS analysis (reference value: 52.6 %); type: functional; conditions: HL-60; summary of the method: as §4
[25] = Cell cycle arrest in human HL60 cells assessed as accumulation at G2/M phase at 2.5 uM after 48 hrs by propidium iodide-staining based FACS analysis (reference value: 2.2 %); type: functional; conditions: HL-60; summary of the method: as §4
[26] = Cell cycle arrest in human HL60 cells assessed as accumulation at sub G1 phase at 2.5 uM after 48 hrs by propidium iodide-staining based FACS analysis (reference value: 1.4 %); type: functional; conditions: HL-60; summary of the method: as §4
KB [27] = assay: Selectivity index, ratio of IC50 for Cyprinus carpio EPC to IC50 for human KB cells
HL-60 [28] = assay: Selectivity index, ratio of IC50 for Cyprinus carpio EPC to IC50 for human HL60 cells
[29] = Antiproliferative activity against Cyprinus carpio EPC after 24 to 72 hrs by MTS assay
HL-60 [30] = assay: Antiproliferative activity against human HL60 cells at 7 uM after 24 hrs by viacount-reagent based FACS analysis
HL-60 [31] = assay: Induction of apoptosis in human HL60 cells assessed as dead cells at 5 uM after 24 hrs by Annexin V/7AAD-dual staining based FACS analysis
HL60 (Homo sapiens) = assay: Effect on 24 hrs pretreated human HL60 cells assessed as reduction in endogenous GSH content at 7 uM measured for 60 mins by fluorescence assay; conditions: HL-60
HL-60 [32] = assay: Induction of apoptosis in human HL60 cells assessed as necrotic/late apoptotic cells at 5 uM after 24 hrs by Annexin V/7AAD-dual staining based FACS analysis
HL-60 [33] = assay: Induction of apoptosis in human HL60 cells assessed as necrotic/late apoptotic cells at 10 uM after 24 hrs by Annexin V/7AAD-dual staining based FACS analysis (reference value: 0.6 %); type: functional; summary of the method: as §2
KB [34] = assay: Induction of necrosis in human KB cells assessed as increase in LDH release at 50 uM after 24 to 48 hrs by fluorescence assay; type: functional, cell-based
HCT-116 [35] = assay: Induction of necrosis in human HCT116 cells assessed as increase in LDH release 50 uM after 24 to 48 hrs by fluorescence assay; type: functional, cell-based
MRC5 [36] = assay: Induction of necrosis in human MRC5 SV2 cells assessed as increase in LDH release at 50 uM after 24 to 48 hrs by fluorescence assay; type: functional, cell-based
HL-60 [37] = assay: Induction of apoptosis in human HL60 cells assessed as dead cells at 10 uM after 24 hrs by Annexin V/7AAD-dual staining based FACS analysis (reference value: 0.1 %); type: functional
HL-60 [38] = assay: Induction of apoptosis in human HL60 cells assessed as dead cells at 50 uM after 24 hrs by Annexin V/7AAD-dual staining based FACS analysis (reference value: 0.1 %); type: functional
HL-60 [39] = assay: Induction of apoptosis in human HL60 cells assessed as necrotic/late apoptotic cells at 50 uM after 24 hrs by Annexin V/7AAD-dual staining based FACS analysis (reference value: 0.6 %); type: functional; summary of the method: as §2
HL-60 [40] = assay: Induction of apoptosis in human HL60 cells assessed as intact cells at 10 uM after 24 hrs by Annexin V/7AAD-dual staining based FACS analysis (reference value: 91.6 %); type: functional; summary of the method: as §2
HL-60 [41] = assay: Induction of apoptosis in human HL60 cells assessed as intact cells at 50 uM after 24 hrs by Annexin V/7AAD-dual staining based FACS analysis (reference value: 91.6 %); type: functional; summary of the method: as §2
HL-60 [42] = assay: Induction of apoptosis in human HL60 cells assessed as early apoptotic cells at 10 uM after 24 hrs by Annexin V/7AAD-dual staining based FACS analysis (reference value: 7.7 %); type: functional; summary of the method: as §2
HL-60 [43] = assay: Induction of apoptosis in human HL60 cells assessed as early apoptotic cells at 50 uM after 24 hrs by Annexin V/7AAD-dual staining based FACS analysis (reference value: 7.7 %); type: functional; summary of the method: as §2
HL-60 [44] = assay: Induction of apoptosis in human HL60 cells assessed as intact cells at 10 to 50 uM after 24 hrs by Annexin V/7AAD-dual staining based FACS analysis; type: functional, cell-based; summary of the method: as §2
HL-60 [45] = assay: Induction of apoptosis in human HL60 cells assessed as early apoptotic cells at 10 to 50 uM after 24 hrs by Annexin V/7AAD-dual staining based FACS analysis; type: functional, cell-based; summary of the method: as §2
HL-60 [46] = assay: Antiproliferative activity against human HL60 cells at 50 uM after 24 hrs by viacount-reagent based FACS analysis
HL-60 [47] = assay: Induction of apoptosis in human HL60 cells assessed as dead cells at 10 to 50 uM after 24 hrs by Annexin V/7AAD-dual staining based FACS analysis
HL-60 [48] = assay: Induction of apoptosis in human HL60 cells assessed as necrotic/late apoptotic cells at 10 to 50 uM after 24 hrs by Annexin V/7AAD-dual staining based FACS analysis
HL-60 [49] = assay: Induction of necrosis in human HL60 cells assessed as LDH release at 50 uM after 48 hrs by fluorescence assay; type: functional
HL-60 [50] = assay: Induction of apoptosis in human HL60 cells assessed as caspase 3/7 activation at 50 nM preincubated for 24 hrs after 180 mins by fluorescence assay; type: functional, cell-based; summary of the method: as §3

Compound	IC50 [1] [µM]	IC50 [2] [µM]	IC50 [3] [µM]	IC50 [4] [µM]	IC50 [5] [µM]	IC50 [6] [µM]	IC50 [7] [µM]	IC50 [8] [µM]	Activity [19] [%]	Activity [20] [%]	Activity [21] [%]	Activity [22] [%]	Activity [23] [%]	Activity [24] [%]	Activity [25] [%]	Activity [26] [%]	Ratio IC50 (KB [27])	Ratio IC50 (HL-60 [28])	IC50 [29] [µM]	other results
C=C(CC)C(=O)c1ccc(OCC(=O)NCCc2ccc(O)cc2)c(Cl)c1Cl	0.4	0.7	1.8	1.7	1	4.5	1.5	1.7	43.2	47.3	6.2	3.3	44.3	45.8	0.1	9.9	9	5	3.6	Activity (KB [9]): Active; Activity (HCT-116 [10]): Active; Activity (MRC5 [11]): Active; Activity (HL-60 [12]): 0.3%; Activity (HL-60 [13]): 16%; Activity (HL-60 [14]): 33.7%; Activity (HL-60 [15]): 50%; Activity (HL-60 [16]): Active; Activity (HL-60 [17]): Active; Activity (HL-60 [18]): Active; Activity (HL-60 [30]): Active; Activity (HL-60 [31]): Active; GSH reduction activity (HL60 (Homo sapiens)): Active; Activity (HL-60 [32]): Active
C=C(CC)C(=O)c1ccc(OCC(=O)O)c(Cl)c1Cl [ETHACRYNIC ACID]	11	46	41	75	75	> 100	72	38	45.4	43.6	8.3	2.7	41.5	54.1	1.3	3.1	>9	>2	> 100	Activity (HL-60 [33]): 0.9%; Activity (KB [34]): Active; Activity (HCT-116 [35]): Active; Activity (MRC5 [36]): Active; Activity (HL-60 [37]): 0.1%; Activity (HL-60 [38]): 0%; Activity (HL-60 [39]): 0.8%; Activity (HL-60 [40]): 87.8%; Activity (HL-60 [41]): 57.9%; Activity (HL-60 [42]): 11.2%; Activity (HL-60 [43]): 41.3%; Activity (HL-60 [44]): Active; Activity (HL-60 [45]): Active; Activity (HL-60 [46]): Active; Activity (HL-60 [47]): Active; Activity (HL-60 [48]): Active
CC1=CC(=O)c2ccccc2C1=O [MENADIONE]																				Activity (HL-60 [49]): <=60%
COc1cccc2c1C(=O)c1c(O)c3c(c(O)c1C2=O)C[C@@](O)(C(=O)CO)C[C@@H]3O[C@H]1C[C@H](N)[C@H](O)[C@H](C)O1																				Activity (HL-60 [50]): Active
